The source made the active and inactive calls. No cut-off for these calls is given here.
Columns and labels:
PC-12 [1] = assay: Concentration required for 50% inhibition of cell proliferation in PC12 cells using sulforhodamine B assay; type: functional, cell-based; conditions: Rattus norvegicus
Method in brief: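 Sulforhodamine B proliferation assay; cells exposed to drug for 5 days across 0.5 to 100 μM. IC50 is the concentration giving 50% inhibition of proliferation.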

PC-12 [2] = assay: Phosphorylation of eukaryotic initiation factor 2 alpha (eIF2alpha) in PC12 cells, - = No phosphorylation; type: functional, cell-based; conditions: Rattus norvegicus
Method in brief: (§1)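 Cells treated with drug at 15 μM for 2 h. Extracts western blotted with anti-phospho-Ser51 eIF2α antibody. Tro is the positive control and DMSO the negative control. Scored +, ± or −.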

PC-12 [3] = assay: Tested for the intracellular Ca+2 release in PC12 cells; - = No release; type: functional, cell-based; conditions: Rattus norvegicus
Method in brief: (§2)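 Fluo-4-loaded cells treated with drug at 80 μM for 10 min and monitored for Ca2+ release from intracellular stores. Clotrimazole is the positive control. Scored +, ± or −.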

[4] = Partition coefficient (logP); type: physicochemical; conditions: octanol/water
PC-12 [5] = assay: Tested for the intracellular Ca+2 release in PC12 cells; + = Release; type: functional, cell-based; conditions: Rattus norvegicus; method in brief: as §2
PC-12 [6] = assay: Phosphorylation of eukaryotic initiation factor 2 alpha (eIF2alpha) in PC12 cells, +/- = Insignificant phosphorylation; type: functional, cell-based; conditions: Rattus norvegicus; method in brief: as §1
PC-12 [7] = assay: Phosphorylation of eukaryotic initiation factor 2 alpha (eIF2alpha) in PC12 cells, + = Phosphorylation; type: functional, cell-based; conditions: Rattus norvegicus; method in brief: as §1
PC-12 [8] = assay: Tested for the intracellular Ca+2 release in PC12 cells; +/- = Insignificant release; type: functional, cell-based; conditions: Rattus norvegicus; method in brief: as §2

Row | SMILES | IC50 (PC-12 [1]) [µM] | Activity (PC-12 [2]) | Activity (PC-12 [3]) | logP ([4]; read-out: logP) | Activity (PC-12 [5]) | Activity (PC-12 [6]) | Activity (PC-12 [7]) | logP [4] | Activity (PC-12 [8])
1 | O=C1NC(=O)C(Cc2ccc(OCC3CC3)cc2)S1 (stereo unspecified) | > 100 | Not toxic | Not toxic | 2.26 |  |  |  |  | 
2 | O=C1NC(=O)C(Cc2ccc(OCC3CCCCO3)cc2)S1 (stereo unspecified) | > 100 | Not toxic | Not toxic | 2.29 |  |  |  |  | 
3 | CC(C)COc1ccc(CC2SC(=O)NC2=O)cc1 (stereo unspecified) | 25 | Not toxic |  | 3.36 | Release |  |  |  | 
4 | CCOc1ccc(/C=C2\SC(=O)NC2=O)cc1 | 27 |  | Not toxic | 2.16 |  | +/- |  |  | 
5 | CCC(C)(C)Oc1ccc(/C=C2\SC(=O)NC2=O)cc1 | 15 |  |  | 3.49 | Phosphorylation |  | Phosphorylation |  | 
6 | COc1ccc(/C=C2\SC(=O)NC2=O)cc1 | 23 | Not toxic | Not toxic | 1.63 |  |  |  |  | 
7 | O=C1NC(=O)/C(=C/c2ccc(O)cc2)S1 | 20 | Not toxic | Not toxic | 1.05 |  |  |  |  | 
8 | O=C1N=C(O)S/C1=C\c1ccc(OCC2CCCC2)cc1 | 10 |  |  |  | Phosphorylation |  | Phosphorylation |  | 
9 | O=C1NC(=O)C(Cc2ccc(OCc3ccccc3)cc2)S1 (stereo unspecified) | > 100 | Not toxic | Not toxic | 3.67 |  |  |  |  | 
10 | O=C1NC(=O)/C(=C/c2ccc(OCC3CCCC3)cc2)S1 |  |  |  | 3.21 |  |  |  |  | 
11 | O=C1NC(=O)/C(=C/c2ccc(OCc3ccccc3)cc2)S1 |  |  |  | 3.4 |  |  |  |  | 
12 | CCCOc1ccc(CC2SC(=O)NC2=O)cc1 (stereo unspecified) | 45 |  | Not toxic | 2.96 |  | +/- |  |  | 
13 | O=C1NC(=O)/C(=C/c2ccc(OCC3CCC3)cc2)S1 | 13 |  |  | 2.54 | Phosphorylation |  | Phosphorylation |  | 
14 | CCOc1ccc(CC2SC(=O)NC2=O)cc1 (stereo unspecified) | > 100 |  | Not toxic | 2.43 |  | +/- |  |  | 
15 | O=C1NC(=O)/C(=C/c2ccc(OCC3CC3)cc2)S1 | 23 |  | Not toxic | 1.99 |  | +/- |  |  | 
16 | COc1ccc(CC2SC(=O)NC2=O)cc1 (stereo unspecified) | > 100 | Not toxic | Not toxic | 1.91 |  |  |  |  | 

Row | SMILES | IC50 (PC-12 [1]) [µM] | Activity (PC-12 [2]) | Activity (PC-12 [3]) | logP ([4]; read-out: logP) | Activity (PC-12 [5]) | Activity (PC-12 [6]) | Activity (PC-12 [7]) | logP [4] | Activity (PC-12 [8])
17 | O=C1NC(=O)C(Cc2ccc(OCC3CCCCC3)cc2)S1 (stereo unspecified) | 26 |  |  | 3.94 | Release | +/- |  |  | 
18 | O=C1NC(=O)/C(=C/c2ccccc2)S1 | > 100 | Not toxic | Not toxic | 1.71 |  |  |  |  | 
19 | Cc1c(C)c2c(c(C)c1O)CCC(C)(COc1ccc(/C=C3/SC(=O)NC3=O)cc1)O2 (stereo unspecified) | 5 |  |  | 5.31 | Phosphorylation |  | Phosphorylation |  | 
20 | O=C1NC(=O)C(Cc2ccc(OCC3CCCC3)cc2)S1 (stereo unspecified) | 25 |  |  | 3.38 | Phosphorylation |  | Phosphorylation |  | 
21 | O=C1NC(=O)C(Cc2ccccc2)S1 (stereo unspecified) | > 100 | Not toxic | Not toxic | 1.99 |  |  |  |  | 
22 | CC1(COc2ccc(CC3SC(=O)NC3=O)cc2)CCCCC1 (stereo unspecified) [CIGLITAZONE] | 20 |  |  |  | Active |  | Active | 5.07 | 
23 | O=C1N=C(O)S/C1=C\c1ccc(OCC2CCCCC2)cc1 | 14 |  |  | 3.66 | Phosphorylation |  | Phosphorylation |  | 
24 | O=C1N=C(O)S/C1=C\c1ccc(OCC2CCCCO2)cc1 (stereo unspecified) | 22 |  |  | 2.02 | Phosphorylation |  | Phosphorylation |  | 
25 | CCCOc1ccc(/C=C2\SC(=O)NC2=O)cc1 | 7 |  |  | 2.69 |  | +/- |  |  | +/-
26 | CC(C)COc1ccc(/C=C2\SC(=O)NC2=O)cc1 | 16 |  | Not toxic | 3.09 |  | +/- |  |  | 
27 | O=C1N=C(O)S/C1=C\c1ccc(OCc2ccccc2)cc1 | 15 | Not toxic | Not toxic |  |  |  |  |  | 
28 | Cc1c(C)c2c(c(C)c1O)CCC(C)(COc1ccc(CC3SC(=O)NC3=O)cc1)O2 (stereo unspecified) [TROGLITAZONE] | 15 |  |  | 4.46 | Active |  | Active |  | 
29 | CCC(C)(C)Oc1ccc(CC2SC(=O)NC2=O)cc1 (stereo unspecified) | 23 |  |  | 3.76 | Phosphorylation |  | Phosphorylation |  | 
30 | O=C1NC(=O)C(Cc2ccc(O)cc2)S1 (stereo unspecified) [GLITAZONE] | > 100 |  | Not toxic | 1.32 |  | +/- |  |  | 
31 | O=C1NC(=O)C(Cc2ccc(OCC3CCC3)cc2)S1 (stereo unspecified) | > 100 | Not toxic |  | 2.81 | Release |  |  |  | 
